Columns and labels:
[1] = molecular target: T1, Nuclear receptor subfamily 1 group I member 2 (Homo sapiens, UniProt O75469); assay: Induction of PXR transactivation in HepG2 cells; type: cell-based
T1 sequence (O75469 whole entry): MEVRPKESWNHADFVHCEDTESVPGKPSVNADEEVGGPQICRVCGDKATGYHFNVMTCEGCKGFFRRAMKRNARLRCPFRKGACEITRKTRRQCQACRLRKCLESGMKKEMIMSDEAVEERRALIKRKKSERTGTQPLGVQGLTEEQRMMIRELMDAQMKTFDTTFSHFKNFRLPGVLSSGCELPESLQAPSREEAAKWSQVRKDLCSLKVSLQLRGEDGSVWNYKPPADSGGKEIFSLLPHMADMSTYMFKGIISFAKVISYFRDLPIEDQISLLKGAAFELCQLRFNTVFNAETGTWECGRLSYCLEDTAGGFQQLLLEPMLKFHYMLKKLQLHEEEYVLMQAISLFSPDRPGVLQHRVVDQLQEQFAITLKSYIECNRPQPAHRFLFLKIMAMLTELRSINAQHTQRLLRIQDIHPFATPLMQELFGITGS
Procedure, shortened: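 HepG2 cells transiently transfected with PXR-pcDNA3 and Cyp3A-Luc reporter, cryopreserved, then thawed into DMEM with 5% charcoal/dextran FBS. Ten concentrations, 1:3 serial dilution, DMSO 0.1% final; 24 h at 37 °C. Luciferase luminescence read. % activation relative to 10 µM rifampicin (total) and DMSO (blank); EC50 and Emax from concentration–%Act plot.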

[2] = molecular target: T1, Nuclear receptor subfamily 1 group I member 2; assay: Inhibition of refampicin-mediated PXR activation in HepG2 cells; type: cell-based
Procedure, shortened: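 HepG2 cells transiently co-transfected with PXR-pcDNA3 and Cyp3A-Luc, cryopreserved and thawed into charcoal/dextran-FBS medium. Co-incubated with 10 µM rifampicin plus compound at ten concentrations (1:3 dilution, 0.1% DMSO final), 24 h at 37 °C; luciferase luminescence. Percent inhibition computed; IC50 and Imax taken from the concentration–%Inh plot.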

[3] = molecular target: Cytochrome P450 3A4 (Homo sapiens, UniProt P08684); assay: Inhibition of CYP3A4 in human liver microsome; type: ADME, microsomes
Procedure, shortened: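 Pooled human liver microsomes 0.1 mg/mL, midazolam 5 µM, NADPH 1 mM, 5 min reaction. Time-dependent variant: 30 min preincubation without midazolam, then midazolam added for 5 min. 1-Hydroxymidazolam measured against DMSO control; IC50 and maximum inhibition taken from the concentration–%Inh plot.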

[4] = tested on: Caco-2; assay: Cytotoxicity against human Caco-2 cells assessed as viability upto 100 uM by MTT assay; type: functional
Procedure, shortened: (§1)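 MTT viability read-out; cells exposed to a concentration range of drug for 48 h. Three separate experiments, each run in triplicate.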

[5] = tested on: LS174T; assay: Cytotoxicity against human LS174T cells assessed as viability upto 100 uM by MTT assay; type: functional; procedure, shortened: as §1
[6] = tested on: SK-OV-3; assay: Cytotoxicity against human SKOV3 cells assessed as viability upto 100 uM by MTT assay; type: functional; procedure, shortened: as §1
[7] = Cytotoxicity against human CRL cells assessed as viability upto 100 uM by MTT assay; type: cell-based; settings: read-out: Activity; procedure, shortened: as §1

Chain of Cytochrome P450 3A4 (P08684 whole entry): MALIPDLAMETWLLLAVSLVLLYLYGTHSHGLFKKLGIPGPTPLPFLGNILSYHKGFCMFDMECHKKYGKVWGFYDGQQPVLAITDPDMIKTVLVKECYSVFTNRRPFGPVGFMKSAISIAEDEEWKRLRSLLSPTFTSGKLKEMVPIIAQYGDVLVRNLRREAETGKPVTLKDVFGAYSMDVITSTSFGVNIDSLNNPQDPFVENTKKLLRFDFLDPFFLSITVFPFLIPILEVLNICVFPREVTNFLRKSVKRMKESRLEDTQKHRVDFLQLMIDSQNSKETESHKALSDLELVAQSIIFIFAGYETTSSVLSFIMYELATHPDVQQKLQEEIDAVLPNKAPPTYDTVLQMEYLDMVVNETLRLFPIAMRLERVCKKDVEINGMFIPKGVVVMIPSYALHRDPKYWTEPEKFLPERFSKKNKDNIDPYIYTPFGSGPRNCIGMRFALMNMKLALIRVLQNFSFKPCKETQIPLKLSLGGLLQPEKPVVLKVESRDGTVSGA

## CC(=O)N1CCN(c2ccc(OCC3COC(C)(c4ccc(Cl)cc4Cl)O3)cc2)CC1 (stereo not drawn)
[1]
  Activity: 10%
[2]
  inhibition (INH): 109%

## CC(=O)N1CCN(c2ccc(OC[C@H]3CO[C@@](C)(c4ccc(F)cc4F)O3)cc2)CC1
[1]
  Activity: 10%
[2]
  inhibition (INH): 103%
[3]
  IC50: > 40 µM
[4]
  Activity: 98%
[5]
  Activity: 98%
[6]
  Activity: 98%
[7]
  viability: 98%

## CC(=O)N1CCN(c2ccc(OC[C@H]3CO[C@](Cn4ccnc4)(c4ccc(Cl)cc4Cl)O3)cc2)CC1 [KETOCONAZOLE]
[4]
  Activity: 65%
[5]
  Activity: 65%
[6]
  Activity: 65%
[7]
  viability: 65%

Reference: ChEMBL document CHEMBL1155093 (Bioorg Med Chem Lett, 2008)
